Results on 12 compounds are retold here after ChEMBL document CHEMBL3608241, “Molecular docking design and one-pot expeditious synthesis of novel 2,5-diarylpyrazolo[1,5-a]pyrimidin-7-amines as anti-inflammatory agents” (2015).

Format in all cases: functional
Assay [1] relates to Rattus norvegicus. As to the kind of experiment: Antiinflammatory activity in Wistar albino rat assessed as inhibition of carrageenan-induced paw edema at 50 mg/kg, po administered 30 mins prior to carrageenan challenge measured after 1 hr by plethysmometric analysis relative to control. In a few lines:
(§1)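 Male Wistar albino rats, 200-250 g, housed under standard light and temperature, fasted from 12 h before and through the experiment; groups of five. Oral dosing 30 min before 0.1 ml of 1% carrageenan in 0.9% saline was injected into the left hind paw plantar region. Controls received Tween 80 only. Paw volume was read by plethysmometer at 0 h and at 1-4 h. Inhibition (%) = (Vc − Vt)/Vc × 100; mean ± SEM.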
A general note: In the carrageenan paw model, swelling and tenderness develop within hours.

The test system of assay [2] is Rattus norvegicus. Briefly: Antiinflammatory activity in Wistar albino rat assessed as inhibition of carrageenan-induced paw edema at 50 mg/kg, po administered 30 mins prior to carrageenan challenge measured after 2 hrs by plethysmometric analysis relative to control. The method, boiled down:
as §1

The subject of assay [3] is Rattus norvegicus. Briefly: Antiinflammatory activity in Wistar albino rat assessed as inhibition of carrageenan-induced paw edema at 50 mg/kg, po administered 30 mins prior to carrageenan challenge measured after 3 hrs by plethysmometric analysis relative to control. In a few lines:
as §1

Assay [4] concerns Rattus norvegicus. Briefly: Antiinflammatory activity in Wistar albino rat assessed as inhibition of carrageenan-induced paw edema at 50 mg/kg, po administered 30 mins prior to carrageenan challenge measured after 4 hrs by plethysmometric analysis relative to control. In a few lines:
as §1

The test system of assay [5] is Rattus norvegicus. Briefly: Antiinflammatory activity in Wistar albino rat assessed as inhibition of carrageenan-induced paw edema at 10 mg/kg, po administered 30 mins prior to carrageenan challenge measured after 1 hr by plethysmometric analysis relative to control. The method, boiled down: as §1
Assay [6] concerns Rattus norvegicus. As to the kind of experiment: Antiinflammatory activity in Wistar albino rat assessed as inhibition of carrageenan-induced paw edema at 10 mg/kg, po administered 30 mins prior to carrageenan challenge measured after 2 hrs by plethysmometric analysis relative to control. The method, boiled down: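 Male Wistar albino rats, 200-250 g, fasted 12 hr before and during the test; groups of five. Oral dosing 30 min before sub-plantar injection of 0.1 ml carrageenan (1% in 0.9% saline) into left hind paw; controls got tween 80. Paw volume read by plethysmometer at 0 hr and 1-4 hr; % inhibition = (Vc−Vt)/Vc×100 against control; mean ± SEM.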

Assay [7] concerns Rattus norvegicus. Briefly: Antiinflammatory activity in Wistar albino rat assessed as inhibition of carrageenan-induced paw edema at 10 mg/kg, po administered 30 mins prior to carrageenan challenge measured after 3 hrs by plethysmometric analysis relative to control. In a few lines: as §1
Assay [8] concerns Rattus norvegicus. Briefly: Antiinflammatory activity in Wistar albino rat assessed as inhibition of carrageenan-induced paw edema at 10 mg/kg, po administered 30 mins prior to carrageenan challenge measured after 4 hrs by plethysmometric analysis relative to control. In a few lines: as §1

For orientation: inhibition in vivo means how much of the control response was suppressed. `Cc1ccc(-c2cc3nc(-c4ccc(Cl)cc4)cc(N)n3n2)cc1`: the inhibition in vivo at 50 mg/kg with Rattus norvegicus [1] is 59.6%; in the assay with Rattus norvegicus [2] it was 67.5%; with Rattus norvegicus [3], 64.6%; with Rattus norvegicus [4], 67.8%.
For `Cc1ccc(-c2cc(N)n3nc(-c4ccc(Br)cc4)cc3n2)cc1`, in that order: 67.3%, 76.2%, 73.2% and 64.3%.
Turning to `Cc1ccc(-c2cc3nc(-c4ccccc4)cc(N)n3n2)cc1`, the inhibition in vivo at 50 mg/kg was found to be 26.9% with Rattus norvegicus [1], 17.5% with Rattus norvegicus [2], 34.1% with Rattus norvegicus [3] and 34.5% with Rattus norvegicus [4].
For `Nc1cc(-c2ccc(Cl)cc2)nc2cc(-c3ccc(Br)cc3)nn12`, the inhibition in vivo at 50 mg/kg in the assay with Rattus norvegicus [1] worked out at 13.5%; in the assay with Rattus norvegicus [2] it was 72.5%; in the assay on Rattus norvegicus [3], 56.1%; with Rattus norvegicus [4] it was 65.5%.
On the same counts, the results for `Cc1ccc(-c2cc3nc(-c4ccc(F)cc4)cc(N)n3n2)cc1` are 28.8%, 65%, 26.8% and 64.3%.
As to `Nc1cc(-c2ccc(Br)cc2)nc2cc(-c3ccccc3)nn12`, the inhibition in vivo at 50 mg/kg with Rattus norvegicus [1] stood at 65.4%; in the assay with Rattus norvegicus [2], 63.8%; with Rattus norvegicus [3] it was 56.1%; in the assay on Rattus norvegicus [4], 66.7%.
As for `Cc1ccc(-c2cc3nc(-c4ccc(Br)cc4)cc(N)n3n2)cc1`, the inhibition in vivo at 50 mg/kg came out at 71.2% with Rattus norvegicus [1], 56.2% with Rattus norvegicus [2], 56.1% in the assay with Rattus norvegicus [3] and 66.7% with Rattus norvegicus [4].
For `Cc1ccc(-c2cc(N)n3nc(-c4ccc(Cl)cc4)cc3n2)cc1`, in that order: 57.7%, 75%, 69.5% and 81%.
For `Nc1cc(-c2ccc(Cl)cc2)nc2cc(-c3ccccc3)nn12`, in that order: 21.1%, 13.8%, 28% and 51.2%.
Take `COc1ccc2c(c1)c(CC(=O)O)c(C)n2C(=O)c1ccc(Cl)cc1` [INDOMETHACIN]: the inhibition in vivo at 10 mg/kg came out at 73.1% with Rattus norvegicus [5], 80% in the assay with Rattus norvegicus [6], 82.9% in the assay on Rattus norvegicus [7] and 84.5% in the assay on Rattus norvegicus [8].
Take `Nc1cc(-c2ccc(Br)cc2)nc2cc(-c3ccc(Cl)cc3)nn12`: the inhibition in vivo at 50 mg/kg in the assay on Rattus norvegicus [1] was determined as 59.6%; in the assay on Rattus norvegicus [2], 60%; in the assay with Rattus norvegicus [3], 70.7%; in the assay with Rattus norvegicus [4] it was 76.2%.
In the case of `Cc1ccc(-c2cc(N)n3nc(-c4ccccc4)cc3n2)cc1`, the inhibition in vivo at 50 mg/kg with Rattus norvegicus [1] is 28.8%; in the assay on Rattus norvegicus [2], 37.5%; with Rattus norvegicus [3], 31.7%; in the assay with Rattus norvegicus [4] it was 54.8%.
